The results in this text go back to ChEMBL document CHEMBL1159328, “Cyclotheonamide E4 and E5, new potent tryptase inhibitors from an Ircinia species of sponge” (J Nat Prod, 2002).

*1 amine or outer side, *2 acyl side, *3 side chain or, on linkers, in order; H or OH if unused. Where a SMILES comes first, the peptide text is derived from it. Bridges are numbered along the chain shown (N, C = ends). [ ]: non-standard residue; d: D form. The star is where a group is joined. Arg(ψCOCO) = N=C(N)NCCC[C@H](N[*:1])C(=O)C(=O)[*:2]; X1 = O=C(/C=C/[C@H](Cc1ccc(O)cc1)N[*:1])[*:2]; aIle = CC[C@@H](C)[C@H](N)C(=O)O; Dap = NC[C@H](N)C(=O)O; PhAc = O=C(Cc1ccccc1)*

Usually IC50 stands for the midpoint of a concentration-inhibition curve. Low values mean inhibition by little substance, high ones a need for much substance.

Assay [1] is described as follows: Inhibition of human tryptase in human cultured mast cell lysate. In a few lines: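 Tryptase source: lysate (detergent/hypotonic buffer) of umbilical cord blood-derived human mast cells, ≥12 weeks in culture with SCF and IL-6, 100% pure; 8 × 10³ cell equiv/mL lysate. Preincubated 10 min at 37 °C with varied inhibitor. Substrate: 0.2 mM tosyl-Gly-Pro-Arg-pNA, Tris pH 8.0 buffer; 30 min at 37 °C; A405.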

The nature of assay [2]: Inhibition of mouse tryptase in mouse bone marrow mast cell lysate. In a few lines: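 Lysate (detergent/hypotonic buffer) of CBA/J mouse femoral bone marrow cells cultured 5 weeks with mouse IL-3 (>99% mast cells), used at 8 × 10⁴ cell equiv/mL as tryptase source. 10 min 37 °C preincubation with varied inhibitor levels. Then 0.2 mM tosyl-Gly-Pro-Arg-pNA in Tris pH 8.0 buffer, 30 min 37 °C; absorbance at 405 nm.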

The next assay concerns the target Prothrombin (Homo sapiens, UniProt P00734). Briefly: Inhibition of human thrombin. The gist of the method:
(§1)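 Purified enzyme, preincubated 10 min at 37 °C with a range of inhibitor concentrations. Substrate: 0.2 mM N-p-tosyl-Gly-Pro-Arg p-nitroanilide, in 0.1 M Tris pH 8.0 with 1 mM CaCl2, 1 mM MgCl2, 1 M glycerol and 0.1% Triton X. Then 30 min at 37 °C; absorbance read at 405 nm.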

Assay [3] in a line: Inhibition of bovine trypsin. More on the design: species or system Bos taurus. In a few lines: as §1

In the case of `CCC(C)CC(=O)N[C@@H](C)C(=O)N[C@H]1CNC(=O)/C=C/[C@H](Cc2ccc(O)cc2)NC(=O)[C@H]([C@H](C)CC)NC(=O)C(=O)[C@H](CCCNC(=N)N)NC(=O)[C@@H]2CCCN2C1=O` (some centres not stated) [CYCLOTHEONAMIDE E4], the concentration for half-maximal inhibition (IC50) in assay [1] was 5.1 nM; in assay [2] it was 6.5 nM; against Prothrombin, 7.4 nM; in assay [3] it was 5.9 nM.

On to `CC[C@@H](C)[C@@H]1NC(=O)C(=O)[C@H](CCCNC(=N)N)NC(=O)[C@@H]2CCCN2C(=O)[C@@H](NC(=O)[C@H](C)NC(=O)Cc2ccccc2)CNC(=O)/C=C/[C@H](Cc2ccc(O)cc2)NC1=O` [CYCLOTHEONAMIDE E] (PhAc-A[Dap]P[Arg(ψCOCO)][aIle][X1]; lactam 2-C), for which the IC50 in assay [1] came to 6.9 nM; in assay [2], 17 nM; on Prothrombin it was 16.1 nM; in assay [3], 10.6 nM.

Consider `CCC(C)CC(=O)N[C@@H](C)C(=O)N[C@H]1CNC(=O)/C=C/[C@H](Cc2ccc(O)c(O)c2)NC(=O)[C@H]([C@H](C)CC)NC(=O)C(=O)[C@H](CCCNC(=N)N)NC(=O)[C@@H]2CCCN2C1=O` (some centres not stated) [CYCLOTHEONAMIDE E5], for which the IC50 was found to be 84.7 nM in assay [1], 54.1 nM in assay [2], 67.9 nM against Prothrombin and 37.3 nM in assay [3].
